Here are results for one compound from ChEMBL document CHEMBL1156265, “Furo[2,3-b]pyridine-based cannabinoid-1 receptor inverse agonists: synthesis and biological evaluation. Part 1” (Bioorg Med Chem Lett, 2010).

The nature of series [1]: Bioavailability in rhesus monkey. It is filed as ADME, organism-based, Macaca mulatta. The conditions noted are these: in vivo. Summed up:
(§1)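 PK in dog and rhesus macaque. Bioavailability, plasma clearance (mL/min/kg) and terminal half-life derived from plasma drug levels.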

For series [2], the system named is Rattus norvegicus. As to the kind of experiment: Reduction of body weight in DIO rat assessed as weight change at 0.3 mg/kg, po after 18 hrs. It is filed as functional. Put shortly:
(§2)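 Acute study in diet-induced obese rats. A single oral dose was given and rats were monitored for 18 h. Food intake suppression and body weight change were measured relative to vehicle-treated controls.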

Series [3] has as its system Rattus norvegicus. As to the kind of experiment: Suppression of food intake in DIO rat at 0.3 mg/kg, po relative to control. It is filed as functional. Put shortly:
as §2

A short description of series [4]: Half life in rhesus monkey. It is filed as ADME, organism-based, Macaca mulatta. The note with it: in vivo. Summed up:
as §1

A short description of series [5]: Ratio of drug level in brain to plasma in rat at 1 mg/kg, iv after 4 hrs. It is filed as ADME, organism-based. More on the design: dose 1 mg/kg, route intravenous.
Series [6] is described as follows: Half life in rat. It is filed as ADME, organism-based. The note with it: in vivo.
The nature of series [7]: Plasma clearance in rhesus monkey. It is filed as ADME, organism-based, Macaca mulatta. Put shortly: as §1
The target of another series is Cannabinoid receptor 1 (Homo sapiens, UniProt P21554). Put plainly: Inhibition of human CB1 receptor.
Chain of Cannabinoid receptor 1 (P21554 whole entry): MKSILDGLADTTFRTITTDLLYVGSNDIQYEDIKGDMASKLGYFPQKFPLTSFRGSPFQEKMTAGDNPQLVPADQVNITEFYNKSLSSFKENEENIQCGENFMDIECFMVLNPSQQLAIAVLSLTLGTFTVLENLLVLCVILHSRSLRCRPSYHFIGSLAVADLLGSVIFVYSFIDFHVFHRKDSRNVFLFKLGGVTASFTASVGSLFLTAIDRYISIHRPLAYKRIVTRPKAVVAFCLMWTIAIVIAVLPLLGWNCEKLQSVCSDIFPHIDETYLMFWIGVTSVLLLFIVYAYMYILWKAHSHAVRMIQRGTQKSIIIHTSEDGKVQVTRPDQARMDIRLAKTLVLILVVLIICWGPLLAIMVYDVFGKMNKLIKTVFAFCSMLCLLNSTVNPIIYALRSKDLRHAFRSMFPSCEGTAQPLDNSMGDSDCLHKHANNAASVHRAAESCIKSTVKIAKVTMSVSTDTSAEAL
Series [8] is described as follows: Bioavailability in rat. The conditions noted are these: in vivo. It is filed as ADME, organism-based.
Series [9] in a line: Plasma clearance in dog. It is filed as ADME, organism-based, Canis lupus familiaris. Summed up: as §1
Series [10] in a line: Drug level in rat brain at 1 mg/kg, iv after 4 hrs. It is filed as ADME, organism-based. The note with it: read-out: Drug uptake. More on the design: dose 1 mg/kg, route intravenous.
In series [11] the test system is Rattus norvegicus. As to the kind of experiment: Suppression of food intake in DIO rat at 0.1 mg/kg, po relative to control. It is filed as functional. Summed up: as §2
Series [12] is described as follows: Half life in dog. It is filed as ADME, organism-based, Canis lupus familiaris. The note with it: in vivo. Summed up: as §1
Series [13] is described as follows: Bioavailability in dog. It is filed as ADME, organism-based, Canis lupus familiaris. The note with it: in vivo. Summed up:
as §1

Series [14] can be described thus: Drug level in rat plasma at 1 mg/kg, iv after 4 hrs. It is filed as ADME, organism-based. Details: dose 1 mg/kg, route intravenous. The note with it: read-out: Drug uptake.
The target of another series is Cannabinoid receptor 2 (Homo sapiens, UniProt P34972). As to the kind of experiment: Inhibition of human CB2 receptor.
Chain of Cannabinoid receptor 2 (P34972 whole entry): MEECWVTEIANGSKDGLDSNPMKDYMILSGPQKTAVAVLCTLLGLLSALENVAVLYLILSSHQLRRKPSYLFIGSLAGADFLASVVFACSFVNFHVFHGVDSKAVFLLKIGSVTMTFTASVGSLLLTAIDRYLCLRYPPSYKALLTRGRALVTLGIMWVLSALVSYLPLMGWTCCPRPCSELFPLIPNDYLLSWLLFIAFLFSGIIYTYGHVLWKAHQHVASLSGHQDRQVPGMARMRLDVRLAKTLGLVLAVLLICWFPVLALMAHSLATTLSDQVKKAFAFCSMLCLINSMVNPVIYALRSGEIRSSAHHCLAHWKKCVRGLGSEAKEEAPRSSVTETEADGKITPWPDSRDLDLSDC
Series [15] relates to Rattus norvegicus. As to the kind of experiment: Reduction of body weight in DIO rat assessed as weight change at 0.1 mg/kg, po after 18 hrs. It is filed as functional. Summed up:
as §2

Series [16] is described as follows: Plasma clearance in rat. It is filed as ADME, organism-based.

pIC50: −log10 of the molar value.

The term bioavailability denotes dose-corrected exposure relative to a reference, in per cent. For orientation: half-life means the time needed for the level to fall by half in the phase considered. In general, Kp refers to tissue or fluid exposure divided by exposure in the circulation. A word on the clearance: it is the rate of elimination divided by the concentration. By pIC50 is commonly meant the IC50 on a negative log10 scale, so that one unit is a factor of ten. Turning to `CC(=O)Nc1c(C(=O)C(C)(C)O)oc2nc(-c3ccccc3Cl)c(-c3ccc(Cl)cc3)cc12`, the bioavailability in series [1] is 100%; in series [8], 61%; in [13] it was 87%. The Activity is -1 g in the series with Rattus norvegicus [2], 41% with Rattus norvegicus [3], 28% in the series on Rattus norvegicus [11] and -1 g with Rattus norvegicus [15]. Also, the half-life in series [4] is 2700 min; in [6], 288 min; in series [12] it was 1560 min. In series [5], the Kp at 4 h is 0.77. The clearance in series [7] was found to be 2.8 mL/min/kg; in series [9] it was 5 mL/min/kg; in [16], 16 mL/min/kg. Moreover, the pIC50 is 8.27 at Cannabinoid receptor 1 and 5.27 against Cannabinoid receptor 2. Moreover, the concentration at 4 h in series [10] came to 56 nM; in series [14], 72 nM.
